{"source": "paper PMC5557381", "about": "(European journal of medicinal chemistry, 2015)", "key": {"[1]": {"system": "interferon-stimulated response element", "test": "Host-factor reporter assay pISRE-Luc in MH-14 cells", "assay_type": "cell-based", "details": "5, 10 and 25 µM, 48 h", "how_it_was_run": "(§1)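 MH-14 hepatoma cells stably carrying an HCV gt 1b subgenomic replicon were transfected with 300 ng of the gene-specific luciferase reporter plasmid. At 16 h post-transfection, cells were exposed to test compound or to DMSO as control for 48 h. Luciferase activity was then read, with transfection efficiency normalised to Renilla luciferase expression.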"}, "[2]": {"system": "anti-oxidant response element", "test": "Host-factor reporter assay p3xARE-Luc in MH-14 cells", "assay_type": "cell-based", "details": "5, 10 and 25 µM, 48 h", "how_it_was_run": "as §1"}, "HCV NS3 helicase (NS3h)": {"target": "HCV NS3 helicase (NS3h) (Hepatitis C virus genotype 1b, UniProt Q9WMX2)", "test": "Molecular beacon based NS3 helicase assay", "assay_type": "biochemical", "details": "concentrations as high as 500 µM, data not shown"}, "cyclooxygenase-2": {"system": "cyclooxygenase-2", "test": "Host-factor reporter assay pCOX-2-FLuc in MH-14 cells", "assay_type": "cell-based", "details": "5, 10 and 25 µM, 48 h", "how_it_was_run": "as §1"}, "[3]": {"system": "HCV IRES mediated translation", "test": "HCV IRES mediated translation dual luciferase reporter assay in Huh7.5 cells", "assay_type": "cell-based, Hepatitis C virus", "details": "data not shown"}, "[4]": {"target": "HCV NS5B polymerase (NS5BCΔ21) (Hepatitis C virus genotype 1b, UniProt Q9WMX2)", "test": "NS5B RdRp primer-dependent elongation assay", "assay_type": "biochemical", "details": "50 µM, preliminary assay, data not shown"}, "heme oxygenase-1": {"system": "heme oxygenase-1", "test": "Host-factor reporter assay pHO-1-Luc in MH-14 cells", "assay_type": "cell-based", "details": "5, 10 and 25 µM, 48 h", "how_it_was_run": "as §1"}, "[5]": {"system": "MH-14 cells carrying stably replicating HCV sub genomic replicon gt 1b", "test": "HCV RNA by quantitative RT-PCR in reporter free MH-14 cells", "assay_type": "cell-based, Hepatitis C virus genotype 1b", "details": "Hepatitis C virus, GT1B, MH14, read-out: EC50, HCV RNA in MH-14 cells"}}}
{"smiles": "c1ccc(Cn2c(-c3ccccc3)cc3c2CCCC3)cc1", "note": "[Compound 39]", "values": [{"measurement": "Effect on interferon-stimulated response element reporter", "setting": "[1]", "result": "no effect"}, {"measurement": "Effect on anti-oxidant response element reporter", "setting": "[2]", "result": "no effect"}, {"measurement": "Inhibition of NS3 helicase unwinding of a DNA substrate", "setting": "HCV NS3 helicase (NS3h)", "result": "no effect"}, {"measurement": "Effect on cyclooxygenase-2 reporter", "setting": "cyclooxygenase-2", "result": "no effect"}, {"measurement": "Effect on HCV IRES mediated translation", "setting": "[3]", "result": "no effect"}, {"measurement": "Inhibition of NS5B RdRp activity", "setting": "[4]", "result": "no effect"}, {"measurement": "Effect on heme oxygenase-1 reporter", "setting": "heme oxygenase-1", "result": "no effect"}, {"measurement": "EC50", "setting": "[5]", "result": 3.13, "unit": "µM"}]}
